In ChEMBL document CHEMBL4732139, “Novel N-Methylated Cyclodepsipeptide Prodrugs for Targeted Cancer Therapy” (J Med Chem, 2021):
pIC50: −log10 of the molar value. Activity calls are given as the source filed them. No cut-off for these calls is given here. Where a SMILES comes first, the peptide text is derived from it. Bridges are numbered along the chain shown (N, C = ends). [ ]: non-standard residue; d: D form. The star is where a group is joined. NMe2Val = CC(C)[C@@H](C(=O)*)N(C)C; NMeI = CC[C@H](C)[C@H](NC)C(=O)O; NMeT = CN[C@H](C(=O)O)[C@@H](C)O; NMeL = CN[C@@H](CC(C)C)C(=O)O; dHiv = CC(C)[C@@H](O)C(=O)O; NMeA = CN[C@@H](C)C(=O)O; dNMeA = CN[C@H](C)C(=O)O

Columns and labels:
BT-549 [1] = test: Cytotoxicity in human BT-549 cells assessed as reduction in cell viability incubated for 48 hrs by CCK8 assay; type: functional, cell-based
Outline: (§1)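 Cells grown in high-glucose DMEM with 10% FBS and penicillin/streptomycin at 37 °C, 5% CO₂. 3000−4000 cells/well seeded and preincubated overnight. Treated with a concentration gradient in quadruplicate for 48 h. Medium then replaced with 10% CCK-8 in fresh medium for 1 h at 37 °C, A450 read. IC50 from log(inhibitor)-response fit, mean SD of three independent experiments.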

A549 [2] = test: Cytotoxicity in human A549 cells assessed as reduction in cell viability incubated for 48 hrs by CCK8 assay; type: functional, cell-based; outline: as §1
BT-549 [3] = test: Cytotoxicity in human BT-549 cells assessed as reduction in cell viability incubated for 72 hrs by CCK8 assay; type: functional, cell-based
Outline: (§2)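 CCK-8 viability assay with a 72 h treatment. Cells seeded at 3000−4000/well and preincubated overnight. Concentration gradient applied in quadruplicate. Then 10% CCK-8 for 1 h at 37 °C and A450 read. IC50 by log(inhibitor)-response fitting.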

A549 [4] = test: Cytotoxicity in human A549 cells assessed as reduction in cell viability incubated for 72 hrs by CCK8 assay; type: functional, cell-based; outline: as §2
[5] = Toxicity in Balb/c mouse assessed as induction of weight loss at 1 mg/kg, iv dosed every 2 days and measured on day 3; type: organism-based; settings: in vivo, 72 h, time 3 day
Outline: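 In vivo tolerability in six-week-old male Balb/c nude mice (n = 3 per group). Compounds were given intravenously every 2 days at various dosages, and body weight was followed over time.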

[6] = Stability in PBS at 37 degC assessed as parent intact compound remaining level at 50 uM after 24 hrs by RP-HPLC analysis; type: physicochemical; settings: read-out: Stabilty
Outline: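 50 μM compound in 10% DMSO/PBS without DTT or cathepsin B at 37 °C. Sampled at 0, 4, 8, 12 and 24 h and analyzed by RP-HPLC (C18, 10−100% CH₃CN/0.1% TFA over 20 min). Three repeats.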

[7] = Drug metabolism in PBS at 37 degC assessed as metabolite-1a formation at 50 uM in presence of DTT after 30 mins by RP-HPLC analysis
Outline: (§3)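 50 μM conjugate (from 2 mM DMSO stock) in 10% DMSO/PBS with 150 μM DTT (final) at 37 °C. Aliquots taken at 30, 60 and 90 min for RP-HPLC: C18, 10−100% CH₃CN over 20 min in 0.1% TFA water, 0.5 mL/min, detection at 220 and 254 nm. Three repeats.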

[8] = Drug metabolism in PBS at 37 degC assessed as metabolite-1a formation at 50 uM in presence of DTT after 30 to 90 mins by RP-HPLC analysis; settings: time 30-90 min; outline: as §3
[9] = Drug metabolism in PBS at 37 degC assessed as parent compound disappearance at 50 uM in presence of DTT after 90 mins by RP-HPLC analysis; outline: as §3
BT-549 [10] = test: Cytotoxicity in human BT-549 cells assessed as reduction in cell viability incubated for 48 hrs in absence of GSH-OEt by CCK8 assay; type: functional, cell-based; settings: BT-549, 48 h; outline: as §1
A549 [11] = test: Cytotoxicity in human A549 cells assessed as reduction in cell viability incubated for 48 hrs in absence of GSH-OEt by CCK8 assay; type: functional, cell-based; settings: A549, 48 h; outline: as §1
A549 [12] = test: Cytotoxicity in human A549 cells assessed as reduction in cell viability incubated for 48 hrs in presence of GSH-OEt by CCK8 assay; type: functional, cell-based; settings: A549, 48 h
Outline: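 A549 cells preincubated 2 h with 1 mM GSH-OEt, then exposed to compound for 48 h. Viability by CCK-8. Remaining steps: overnight-seeded cells (3000−4000/well), quadruplicate wells, 10% CCK-8 for 1 h at 37 °C, A450. IC50 by log(inhibitor)-response fit, mean of triplicate.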

[13] = Toxicity in Balb/c mouse assessed as induction of weight loss at 5 mg/kg, iv dosed every 2 days for total 10 times and measured on day 21; type: organism-based; settings: in vivo, 504 h, time 21 day
Outline: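 Six-week male Balb/c nude mice, n = 3 per group, given various doses by i.v. injection every 2 days. Body weight monitored.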

[14] = Toxicity in Balb/c mouse xenografted with human A549 cells assessed as induction of weight loss at 5 mg/kg, iv dosed every 2 days for total 10 times and measured on day 21; type: organism-based; settings: in vivo, 504 h, time 21 day
Outline: (§4)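 Six-week male Balb/c nude mice; 1 × 10⁷ A549 cells washed in cold PBS, suspended in serum-free high-glucose DMEM, injected s.c. in right flank. At ~50 mm³ (L × W × 1/2 W), randomized into two groups, n = 7 each. 5 mg/kg in 10% DMSO/PBS (1 mg/mL) given i.v. via tail vein every 2 days ×10. Vehicle control 10% DMSO/PBS. Tumor size and body weight measured before each injection. Tumors excised and weighed at end.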

[15] = Toxicity in Balb/c mouse xenografted with human A549 cells assessed as induction of side effect at 5 mg/kg, iv dosed every 2 days for total 10 times and measured on day 21; type: organism-based; settings: in vivo; outline: as §4
A549 [16] = test: Antitumor activity against human A549 cells xenografted in Balb/c mouse assessed as reduction in tumor size at 5 mg/kg, iv dosed every 2 days for total 10 times and measured on day 21; type: functional, organism-based; settings: time 21.0 day; outline: as §4
A549 [17] = test: Antitumor activity against human A549 cells xenografted in Balb/c mouse assessed as reduction in tumor growth at 5 mg/kg, iv dosed every 2 days for total 10 times and measured on day 21; type: functional, organism-based; settings: time 21.0 day; outline: as §4
A549 [18] = test: Antitumor activity against human A549 cells xenografted in Balb/c mouse assessed as reduction in tumor mass at 5 mg/kg, iv dosed every 2 days for total 10 times and measured on day 21 relative to untreated control; type: functional; settings: time 21 day; outline: as §4

SMILES | pIC50 (BT-549 [1]; Homo sapiens, BT-549, 48 h, read-out: IC50) | pIC50 (A549 [2]; Homo sapiens, A549, 48 h, read-out: IC50) | Activity (BT-549 [3]) | Activity (A549 [4]) | Activity [5] | IC50 (BT-549 [1]; bt-549) | IC50 (A549 [2]; a549) | remaining at 24 h, 50 µM [6] | Drug metabolism [7] | Drug metabolism [8] | Drug metabolism [9] | pIC50 (BT-549 [10]) | pIC50 (A549 [11]) | pIC50 (A549 [12]) | Activity [13] | Activity [14] | Activity [15] | Activity (A549 [16]) | Activity (A549 [17]) | fold change (FC) (A549 [18])
CC[C@H](C)[C@H]1C(=O)N[C@@H](C)C(=O)N(C)[C@@H](CC(C)C)C(=O)N[C@@H](Cc2ccc(OC)cc2)C(=O)N(C)[C@H](C)C(=O)O[C@H](C)[C@H](N(C)C(=O)[C@H](CC(C)C)N(C)C(=O)[C@H](C)N(C)C(=O)[C@H](OC(=O)[C@H](C(C)C)N(C)C)C(C)C)C(=O)N(C)[C@@H](C)C(=O)N1C (NMe2Val-[dHiv][NMeA][NMeL][NMeT][NMeA][NMeI]A[NMeL]Y(Me)[dNMeA]; ester 4-C) | 7.74 | 7.72 | Active | Active | Toxic |  |  |  |  |  |  |  |  |  |  |  |  |  |  | 
C#CCCC(=O)NCCCC[C@@H]1NC(=O)[C@@H](Cc2ccc(O)cc2)NC(=O)[C@H](CC(=O)O)NC(=O)CNC(=O)[C@H](CCCNC(=N)N)NC1=O |  |  | inactive | inactive |  | Not Active | Not Active |  |  |  |  |  |  |  |  |  |  |  |  | 
CC[C@H](C)[C@H]1C(=O)N[C@@H](C)C(=O)N(C)[C@@H](CC(C)C)C(=O)N[C@@H](Cc2ccc(OC)cc2)C(=O)N(C)[C@H](C)C(=O)O[C@H](C)[C@H](N(C)C(=O)[C@H](CC(C)C)N(C)C(=O)[C@H](C)N(C)C(=O)[C@H](OC(=O)[C@H](C(C)C)[N+](C)(C)Cc2ccc(NC(=O)OCCSSCCn3cc(CCC(=O)NCCCC[C@@H]4NC(=O)[C@@H](Cc5ccc(O)cc5)NC(=O)[C@H](CC(=O)O)NC(=O)CNC(=O)[C@H](CCCNC(=N)N)NC4=O)nn3)cc2)C(C)C)C(=O)N(C)[C@@H](C)C(=O)N1C.O=C([O-])C(F)(F)F |  |  | Active | Active |  |  |  | > 90% | Metabolite detected | Metabolite detected | 100% | 6.51 | 6.58 | 7.69 | Non-Toxic | Non-Toxic | Non-Toxic | Active | Active | 4
